Values after ≈ are worked out from the molar mass of the structure shown.
Experiments:
[1] = molecular target: Protease (Human immunodeficiency virus 1) (UniProt Q9YQ12); experiment: Inhibition of HIV1 recombinant protease at 50 nM after 15 mins by fluorescence assay
Procedure, shortened: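 Recombinant HIV-1 protease was assayed in MES–NaOH pH 5.5 with DTT, EDTA and NaCl, with inhibitor at 50 nM final (500 nM DMSO stock). The substrate was H-Lys-Ala-Arg-Val-Tyr-Phe(p-NO2)-Glu-Ala-Nle-NH2, and the reaction ran 15 min at 37 °C. It was stopped with 1 N HCl. The N-terminal fragment was quantified by RP-HPLC with fluorescence at ex 275/em 305 nm.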

[2] = tested on: Human immunodeficiency virus 1; experiment: Antiviral activity against HIV1 3B infected in human MT4 cells assessed as inhibition of virus-induced cytopathic effect after 5 days by MTT assay; assay type: functional, organism-based; conditions: Human immunodeficiency virus 1, 3B, MT4, 120 h
Procedure, shortened: (§1)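 HIV-1 (IIIB or pNL4-3) inoculated into MT-4 cells. Cultures were treated with an equal volume of a 1% DMSO solution of compound at several concentrations plus 10% fetal bovine serum, then incubated 5 days at 37 °C in CO2, in triplicate. After MTT, optical density gave the percent cytopathic effect reduction. EC50 was fitted to a median-effect equation.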

[3] = tested on: Human immunodeficiency virus 1; experiment: Antiviral activity against HIV1 pNL4-3 infected in human MT4 cells assessed as inhibition of virus-induced cytopathic effect after 5 days by MTT assay; assay type: functional, organism-based; conditions: Human immunodeficiency virus 1, pNL4-3, MT4, 120 h; procedure, shortened: as §1
[4] = tested on: Human immunodeficiency virus 1; experiment: Antiviral activity against indinavir-resistant HIV1 harboring L10R/M46I/L63P/V82T/I84V mutant protease infected in human MT4 cells assessed as inhibition of virus-induced cytopathic effect after 5 days by MTT assay; assay type: functional, organism-based; conditions: Human immunodeficiency virus 1, MT4, 120 h
Procedure, shortened: (§2)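 MT-4 cells inoculated with HIV-1 wild-type pNL4-3 or indinavir-resistant IND-R, then given an equal volume of compound in 1% DMSO at several concentrations with 10% fetal bovine serum. Incubated 5 days at 37 °C in CO2, in triplicate. MTT read-out by optical density gave percent cytopathic-effect reduction; EC50 was fitted to a median-effect equation.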

[5] = tested on: Human immunodeficiency virus 1; experiment: Fold resistance, ratio of EC50 for indinavir-resistant HIV1 harboring L10R/M46I/L63P/V82T/I84V mutant protease infected in human MT4 cells to EC50 for HIV1 pNL4-3 infected in human MT4 cells; assay type: functional; procedure, shortened: as §2
[6] = tested on: Human immunodeficiency virus 1; experiment: Antiviral activity against HIV1 3B infected in human MT4 cells assessed as inhibition of virus-induced cytopathic effect after 5 days by MTT assay in absence of human serum; assay type: functional, organism-based; conditions: Human immunodeficiency virus 1, 3B, MT4, 120 h; procedure, shortened: as §1
[7] = tested on: Human immunodeficiency virus 1; experiment: Antiviral activity against HIV1 3B infected in human MT4 cells assessed as inhibition of virus-induced cytopathic effect after 5 days by MTT assay in presence of 50% human serum; assay type: functional, organism-based; conditions: Human immunodeficiency virus 1, 3B, MT4, 120 h
Procedure, shortened: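 MT-4 cells were infected with wild-type HIV-1 (IIIB or pNL4-3) in the presence of 50% human serum. Compound was added at several concentrations from a 1% DMSO solution, and cells were incubated 5 days at 37 °C in triplicate. Cytopathic effect reduction was read by MTT optical density, and EC50 was derived from a median-effect equation fit.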

[8] = molecular target: Protease (Human immunodeficiency virus 1) (UniProt Q9YQ12); experiment: Inhibition of HIV1 recombinant protease at 1 nM after 3 hrs by fluorescence assay
[9] = tested on: Human immunodeficiency virus 1; experiment: Ratio of EC50 for HIV1 3B infected in human MT4 cells in presence of 50% human serum to EC50 for HIV1 3B infected in human MT4 cells in absence of human serum; assay type: functional
[10] = Aqueous solubility in 0.1% TFA after 30 mins by RP-HPLC analysis; assay type: physicochemical; conditions: 0.1% TFA in water

Protease (Human immunodeficiency virus 1), sequence (Q9YQ12 as listed by the source): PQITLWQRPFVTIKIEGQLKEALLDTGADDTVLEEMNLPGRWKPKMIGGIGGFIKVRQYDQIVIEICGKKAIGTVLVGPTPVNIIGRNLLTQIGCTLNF

Row | SMILES | inhibition [1] [%] | inhibition [8] [%] | EC50 [2] [nM] | EC50 [3] [nM] | EC50 [4] [nM] | Ratio EC50 [5] | EC50 [6] [nM] | EC50 [7] [nM] | Ratio EC50 [9] | solubility at 0.5 h [10] [µg/mL]
1 | C#CCNC(=O)[C@H]1N(C(=O)[C@@H](O)[C@H](Cc2ccccc2)NC(=O)c2cccc(O)c2C)CSC1(C)C | 90 | – | 110 | 558 | 1930 | 3.5 | – | – | – | –
2 | C=CCNC(=O)[C@H]1N(C(=O)[C@@H](O)[C@H](Cc2ccccc2)NC(=O)c2cccc(O)c2C)CSC1(C)C | 93 | – | 123 | 141 | 173 | 1.2 | – | – | – | –
3 | Cc1c(O)cccc1C(=O)N[C@@H](Cc1ccccc1)[C@H](O)C(=O)N1CSC(C)(C)[C@H]1C(=O)NC1CCCC1 | 94 | – | 125 | 290 | 2200 | 7.6 | – | – | – | –
4 | CCNC(=O)[C@H]1N(C(=O)[C@@H](O)[C@H](Cc2ccccc2)NC(=O)c2cccc(O)c2C)CSC1(C)C | 64 | – | 182 | – | – | – | – | – | – | –
5 | C=CCNC(=O)[C@H]1N(C(=O)[C@@H](O)[C@H](Cc2ccccc2)NC(=O)COc2c(C)cc(N)cc2C)CSC1(C)C | 91 | – | – | 54 | 470 | 8.7 | 66 | 284 | 4.3 | 12800 (≈ 23.1 mM)
6 | Cc1c(O)cccc1CNC(=O)[C@H]1N(C(=O)[C@@H](O)[C@H](Cc2ccccc2)NC(=O)c2cccc(O)c2C)CSC1(C)C | 95 | 41 | 120 | 162 | 155 | 1 | – | – | – | –
7 | Cc1cccc(C)c1OCC(=O)N[C@@H](Cc1ccccc1)[C@@H](O)C[C@H](Cc1ccccc1)NC(=O)[C@H](C(C)C)N1CCCNC1=O [LOPINAVIR] | – | – | 30 | 16 | 385 | 24 | – | – | – | –
8 | Cc1cc(N)cc(C)c1OCC(=O)N[C@@H](Cc1ccccc1)[C@H](O)C(=O)N1CSC(C)(C)[C@H]1C(=O)NC1CCCC1 | 90 | – | – | 620 | 3010 | 4.9 | 373 | 1900 | 5 | 7480 (≈ 12.8 mM)
9 | Cc1cccc(C)c1CNC(=O)[C@H]1N(C(=O)[C@@H](O)[C@H](Cc2ccccc2)NC(=O)COc2c(C)cc(N)cc2C)CSC1(C)C | 99 | – | – | 122 | 409 | 3.4 | 41 | 150 | 3.6 | 1250 (≈ 1.98 mM)
10 | Cc1cc(N)cc(C)c1OCC(=O)N[C@@H](Cc1ccccc1)[C@H](O)C(=O)N1CSC(C)(C)[C@H]1C(=O)N[C@H]1CCc2ccccc21 | 97 | – | – | 48 | 416 | 8.7 | 32 | 241 | 7.5 | 1710 (≈ 2.71 mM)
11 | Cc1c(O)cccc1C(=O)N[C@@H](Cc1ccccc1)[C@H](O)C(=O)N1CSC(C)(C)[C@H]1C(=O)NC1CCCCC1 | 86 | – | 207 | 240 | 1730 | 7.2 | – | – | – | –
12 | Cc1ccccc1CNC(=O)[C@H]1N(C(=O)[C@@H](O)[C@H](Cc2ccccc2)NC(=O)COc2c(C)cc(N)cc2C)CSC1(C)C | 98 | – | – | 103 | 568 | 5.5 | 83 | 249 | 3 | 2640 (≈ 4.27 mM)
13 | Cc1cc(N)cc(C)c1OCC(=O)N[C@@H](Cc1ccccc1)[C@H](O)C(=O)N1CSC(C)(C)[C@H]1C(=O)N[C@H]1c2ccccc2C[C@H]1O | – | – | – | 450 | 1420 | 3.2 | 357 | 1500 | 4.2 | 3740 (≈ 5.78 mM)
14 | Cc1c(O)cccc1C(=O)N[C@@H](Cc1ccccc1)[C@H](O)C(=O)N1CSC(C)(C)[C@H]1C(=O)N[C@@H](C)c1ccccc1 | 95 | 31 | 79 | – | – | – | – | – | – | –
15 | Cc1cc(N)cc(C)c1OCC(=O)N[C@@H](Cc1ccccc1)[C@H](O)C(=O)N1CSC(C)(C)[C@H]1C(=O)NC(C)(C)C | 92 | – | – | 280 | 2030 | 7.3 | 132 | 601 | 4.5 | 6020 (≈ 10.5 mM)

Continued, in another order:

Row | inhibition [1] [%] | inhibition [8] [%] | SMILES | EC50 [2] [nM] | EC50 [3] [nM] | EC50 [4] [nM] | Ratio EC50 [5] | EC50 [6] [nM] | EC50 [7] [nM] | Ratio EC50 [9] | solubility at 0.5 h [10] [µg/mL]
16 | 91 | – | Cc1cccc(C)c1OCC(=O)N[C@@H](Cc1ccccc1)[C@H](O)C(=O)N1CSC(C)(C)[C@H]1C(=O)NC(C)(C)C | – | – | – | – | 1290 | 4500 | – | –
17 | 99 | 77 | Cc1cccc(Cl)c1CNC(=O)[C@H]1N(C(=O)[C@@H](O)[C@H](Cc2ccccc2)NC(=O)c2cccc(O)c2C)CSC1(C)C | 32 | – | – | – | – | – | – | –
18 | 95 | – | Cc1cc(N)cc(C)c1OCC(=O)N[C@@H](Cc1ccccc1)[C@H](O)C(=O)N1CSC(C)(C)[C@H]1C(=O)NCc1c(Cl)cccc1Cl | – | – | – | – | 158 | 648 | 4.1 | 1180 (≈ 1.75 mM)
19 | 85 | – | Cc1ccccc1CNC(=O)[C@H]1N(C(=O)[C@@H](O)[C@H](Cc2ccccc2)NC(=O)COc2c(C)cc(N(C)C)cc2C)CSC1(C)C | – | – | – | – | 758 | 3900 | 5.1 | 3830 (≈ 5.92 mM)
20 | 91 | – | Cc1cc(N)cc(C)c1OCC(=O)N[C@@H](Cc1ccccc1)[C@H](O)C(=O)N1CSC(C)(C)[C@H]1C(=O)NC/C=C\CO | – | – | – | – | 184 | 433 | 2.3 | 9320 (≈ 15.9 mM)
21 | 76 | – | Cc1c(O)cccc1C(=O)N[C@@H](Cc1ccccc1)[C@H](O)C(=O)N1CSC(C)(C)[C@H]1C(=O)NC1CCCCCC1 | 332 | – | – | – | – | – | – | –
22 | 94 | – | Cc1c(O)cccc1C(=O)N[C@@H](Cc1ccccc1)[C@H](O)C(=O)N1CSC(C)(C)[C@H]1C(=O)NC/C=C\CO | 1200 | – | – | – | – | – | – | –
23 | 66 | – | Cc1c(O)cccc1C(=O)N[C@@H](Cc1ccccc1)[C@H](O)C(=O)N1CSC(C)(C)[C@H]1C(=O)N[C@@H]1c2ccccc2C[C@@H]1O | 550 | – | – | – | – | – | – | –
24 | 92 | – | Cc1c(O)cccc1C(=O)N[C@@H](Cc1ccccc1)[C@H](O)C(=O)N1CSC(C)(C)[C@H]1C(=O)N[C@H]1c2ccccc2C[C@H]1O | 100 | – | – | – | – | – | – | –
25 | 91 | – | Cc1c(O)cccc1C(=O)N[C@@H](Cc1ccccc1)[C@H](O)C(=O)N1CSC(C)(C)[C@H]1C(=O)N[C@@H]1CCc2ccccc21 | 353 | – | – | – | – | – | – | –
26 | 52 | – | Cc1c(O)cccc1C(=O)N[C@@H](Cc1ccccc1)[C@H](O)C(=O)N1CSC(C)(C)[C@H]1C(=O)N[C@H](C)c1ccccc1 | 617 | – | – | – | – | – | – | –
27 | 88 | – | CCCNC(=O)[C@H]1N(C(=O)[C@@H](O)[C@H](Cc2ccccc2)NC(=O)c2cccc(O)c2C)CSC1(C)C | 91 | – | – | – | – | – | – | –
28 | 65 | – | Cc1c(O)cccc1C(=O)N[C@@H](Cc1ccccc1)[C@H](O)C(=O)N1CSC(C)(C)[C@H]1C(=O)NC1CCC1 | 119 | – | – | – | – | – | – | –
29 | 97 | – | Cc1c(O)cccc1C(=O)N[C@@H](Cc1ccccc1)[C@H](O)C(=O)N1CSC(C)(C)[C@H]1C(=O)N[C@H]1CCc2ccccc21 | 73 | – | – | – | – | – | – | –
30 | 91 | 24 | Cc1c(O)cccc1C(=O)N[C@@H](Cc1ccccc1)[C@H](O)C(=O)N1CSC(C)(C)[C@H]1C(=O)NCc1c(F)cccc1F | 51 | – | – | – | – | – | – | –
31 | 98 | 66 | Cc1c(O)cccc1C(=O)N[C@@H](Cc1ccccc1)[C@H](O)C(=O)N1CSC(C)(C)[C@H]1C(=O)NCc1c(Cl)cccc1Cl | 39 | – | – | – | – | – | – | –
32 | 85 | – | CNc1cc(C)c(OCC(=O)N[C@@H](Cc2ccccc2)[C@H](O)C(=O)N2CSC(C)(C)[C@H]2C(=O)NCc2ccccc2C)c(C)c1 | – | – | – | – | 191 | 560 | 2.9 | 2990 (≈ 4.72 mM)
33 | 97 | 53 | Cc1c(F)cccc1CNC(=O)[C@H]1N(C(=O)[C@@H](O)[C@H](Cc2ccccc2)NC(=O)c2cccc(O)c2C)CSC1(C)C | 56 | – | – | – | – | – | – | –
